Laboratory results: ChEMBL document CHEMBL3877328, “Identification of allosteric binding sites for PI3Kα oncogenic mutant specific inhibitor design” (Bioorg Med Chem, 2017)

Tests used:
[1] = molecular target: PI3-kinase p110-alpha/p85-alpha (Homo sapiens) (UniProt P27986+P42336); assay: Inhibition of wild type PI3K p110alpha/p85alpha niSH2 (unknown origin) expressed in baculovirus infected sf9 cells assessed as reduction in PIP3 formation at 100 uM using PIP2 as substrate after 45 mins by fluorescence polarization assay relative to control
In short: (§1)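 Wild-type PI3Kα, either full-length or the p110α/niSH2 construct used for crystallography. Protein was co-expressed in Sf9 cells from p110α and p85α (or niSH2) viruses at MOI ratio 3:2, with J-32 in the medium, and harvested at 48 h. Fragments were added from 10% (v/v) DMSO dilutions and screened at 100 μM. Reactions held 10 μM PIP2 and 25 μM ATP, 45 min at room temperature. PIP3 formation was read by fluorescence polarization.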

[2] = molecular target: T1, Phosphatidylinositol 4,5-bisphosphate 3-kinase catalytic subunit alpha isoform (Homo sapiens, UniProt P42336); assay: Inhibition of full length PI3Kalpha (unknown origin) assessed as reduction in PIP3 formation at 100 uM using PIP2 as substrate after 45 mins by fluorescence polarization assay relative to control; in short: as §1
T1 sequence (P42336 whole entry, canonical isoform): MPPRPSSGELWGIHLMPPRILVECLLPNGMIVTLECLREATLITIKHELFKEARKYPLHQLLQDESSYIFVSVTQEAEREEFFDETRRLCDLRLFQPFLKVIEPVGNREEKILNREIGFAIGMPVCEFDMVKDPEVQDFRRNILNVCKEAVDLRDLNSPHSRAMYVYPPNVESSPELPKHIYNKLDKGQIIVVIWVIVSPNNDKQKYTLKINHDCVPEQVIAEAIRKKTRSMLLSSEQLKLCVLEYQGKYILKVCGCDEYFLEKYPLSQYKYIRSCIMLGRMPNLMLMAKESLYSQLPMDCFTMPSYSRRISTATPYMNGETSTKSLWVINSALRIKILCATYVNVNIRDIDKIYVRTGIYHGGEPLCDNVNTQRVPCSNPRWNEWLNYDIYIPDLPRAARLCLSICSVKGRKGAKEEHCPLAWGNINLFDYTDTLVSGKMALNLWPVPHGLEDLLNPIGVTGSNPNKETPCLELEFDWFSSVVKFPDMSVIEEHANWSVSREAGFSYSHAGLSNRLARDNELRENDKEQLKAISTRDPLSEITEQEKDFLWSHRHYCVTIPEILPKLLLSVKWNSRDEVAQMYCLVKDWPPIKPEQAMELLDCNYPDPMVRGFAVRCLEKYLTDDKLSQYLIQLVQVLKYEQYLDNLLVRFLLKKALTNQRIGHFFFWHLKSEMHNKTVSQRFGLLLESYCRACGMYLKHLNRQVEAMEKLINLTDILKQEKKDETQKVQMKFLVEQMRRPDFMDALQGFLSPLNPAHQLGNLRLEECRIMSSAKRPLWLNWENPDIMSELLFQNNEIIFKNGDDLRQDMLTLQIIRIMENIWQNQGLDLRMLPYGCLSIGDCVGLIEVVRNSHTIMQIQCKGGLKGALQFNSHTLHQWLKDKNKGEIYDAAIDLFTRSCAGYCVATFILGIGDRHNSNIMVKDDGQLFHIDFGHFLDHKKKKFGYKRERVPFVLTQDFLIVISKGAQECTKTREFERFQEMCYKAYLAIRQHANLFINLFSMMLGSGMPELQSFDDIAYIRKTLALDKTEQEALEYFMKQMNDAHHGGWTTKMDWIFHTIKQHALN

[3] = molecular target: T1, Phosphatidylinositol 4,5-bisphosphate 3-kinase catalytic subunit alpha isoform; assay: Inhibition of full length PI3Kalpha (unknown origin) assessed as reduction in PIP3 formation using PIP2 as substrate after 45 mins by fluorescence polarization assay
In short: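 Wild-type full-length p110α/p85α PI3Kα, baculovirus-expressed in Sf9 cells, purified. Fluorescence polarization kit detecting PIP3 formation. Reaction with 10 μM PIP2 and 25 μM ATP, 45 min at room temperature. Fragments diluted in 10% (v/v) DMSO. Single-point screen at 100 μM; IC50 from dose-response curves over increasing fragment concentrations.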

Row | SMILES | inhibition [1] | inhibition [2] | IC50 [3]
1 | OC1CCC(O)CC1 (configuration not stated) | < 25% | < 25% | 
2 | O=C(O)c1ccccc1O | < 25% | < 25% | 
3 | Nc1ccc2c(c1)CN=N2 | < 25% | < 25% | 
4 | Cc1ccnc(N)c1[N+](=O)[O-] | < 25% | < 25% | 
5 | Cc1c(N)cccc1N |  | 92% | 20 µM
6 | O=c1[nH]c(=O)c2nccnc2[nH]1 | < 25% | < 25% | 
7 | Oc1cccnc1 | < 25% | < 25% | 
8 | Nc1ccccc1CO | < 25% | < 25% | 
9 | Cc1cccc(N)n1 | < 25% | < 25% | 
10 | Cc1cc(C)nc(N)c1 | < 25% | < 25% | 
11 | Oc1ccccc1O [CATECHOL] |  | 87% | 33 µM
12 | CC(C)(C)OC(=O)N1CCC(N)CC1 | < 25% | < 25% | 
13 | Nc1nc2ccccc2[nH]1 | < 25% | < 25% | 
14 | Cc1cc2ccccc2[nH]1 | < 25% | < 25% | 
15 | CC1C(=O)CCCC1=O | < 25% | < 25% | 
16 | N#Cc1cccc(N)c1 | < 25% | < 25% | 
17 | Nc1ccc2[nH]c(C(F)(F)F)nc2c1 | < 25% | < 25% | 
18 | COc1ccccc1C(=O)O | < 25% | < 25% | 
19 | O=C(O)CCc1ccc(O)cc1 | < 25% | < 25% | 
20 | NS(=O)(=O)c1ccccc1Cl | < 25% | < 25% | 
21 | O=c1[nH]cc(F)c(=O)[nH]1 | < 25% | < 25% | 
